According to the EternaBench riboswitch data:

System: MS2 coat protein
Experiment: apparent Kd, MS2 coat protein; higher = weaker binding; RNA-MaP array; FMN 200 µM where present
Method in brief: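 Stalled E. coli RNA polymerase transcribed the designs on Illumina sequencing-chip clusters. SNAP-549-labelled MS2 coat protein was titrated from 0.7 or 1.5 nM, doubling to 3 µM, without and then with constant ligand, in 100 mM Tris-HCl pH 7.5, 80 mM KCl, 4 mM MgCl2, BSA, DTT, yeast tRNA and Tween-20. Per-cluster binding curves were fitted to green signal normalised to red-channel RNA signal and control-cluster median Fmax. The apparent Kd is the median of the filtered fits.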

[1] = designed as: ON switch for flavin mononucleotide, no ligand
[2] = ligand present: flavin mononucleotide, designed as: ON switch for flavin mononucleotide
[3] = designed as: OFF switch for flavin mononucleotide, no ligand
[4] = ligand present: flavin mononucleotide, designed as: OFF switch for flavin mononucleotide

Sequence | apparent Kd [1] [nM] | apparent Kd [2] [nM] | apparent Kd [3] [nM] | apparent Kd [4] [nM]
AAAAUCAAUUGAGGAUAUUCAUACACUACAUACGGAGAAGGCAAACAAUCAUGAGGACAUGAGGAUCACCCAUGUUGUGACCAU | 22.3 | 16.3 |  | 
CCGACGAAAAUCGGGCUACAUGAGGAUCACCCAUGUGCUUCACAGGAUAUGGUACGUAGUGAGUUCCAGAAGGGUGAUUAAUCU | 205 | 129 |  | 
AGUGCCUCGAGAGGAUAUUACAUGAGGAUCACCCAUGUAACAGAGGUGGAAACACCUCUGAAAUGUAAGAAGGCUCGAGGCACA |  |  | 19.2 | 31.2
CGAUAGGACAGAGGAUAUACACAUGAGGAUCACCCAUGUAAUUACAACUCAUGAGGAUCACCCAUGUAGAAGGCUGUCCUAUCG |  |  | 397 | 430
AGCUCGGGUGCAGGAUAUCCGCCGGAUCGCAGUGGAGAAGGGCGCCAAGCGAACAUGAGGAUCACCCAUGUAUCGGAGCCGGAC | 55.6 | 11.1 |  | 
CCCAGGUCAUCUCCCGGGAACAACAUGAGGAUCACCCAUGUCUAGGAUAUCCACCAGUCAAUAAAGGAGAAGGAGACGGUGGUU |  |  | 29.3 | 31.9
UGUGUGUGAGGAUAUACAUGAGGAUCACCCAUGUAGCGCGCGCGUAUUCGUGUGUGUUGUAGAAGGCGCGCGCG |  |  | 33 | 30.5
UGAAAUCAUGUAGGAUAUGCAUGGCGAAGCUACGCAGAAGGACAUGAGGAUCACCCAUGUUAUAGCUACCCAGCUCGGUGGCAA |  |  | 39.6 | 117
GUGCGGUAGGAGAAGGACGGAGGCUUCUUUUCAUACAUGAGGAUCACCCAUGUAGGAUAUCCUACCUCACGCGGCCUACUACAG |  |  | 8.74 | 7.7
AUCGGAAUGUAGAAGGGUGACAUGAGGAUCACCCAUGUUCAAAUGCGUUUUUCGGUAAUUGAUCCACAGGAUAUACUGUCCGUG | 631 | 485 |  | 
UGAGGACAUGAGGAUCACCCAUGUAGGCCACAAUCAGGAUAUGCAUUAAGGUACCUAAGAGUAGAAGGGAUUCGAG | 82.1 | 75.6 |  | 
CGAUAGGACAGAGGAUAUACACAUGAGGAUCACCCAUGUGAUUACAAUUCUUAAGAUUCAAACAUGUAGAAGGCUGUCCUAUCG |  |  | 9.25 | 17.4
GUUACAUGAGGAUCACCCAUGUAUGUGUGGGAGUAAGUGUCUUAGGAUAUCUAUGAUUUAAUUGAAGAGAAGGAAGAUUGUUGU | 116 | 122 |  | 
AGCUGUGGCCGAGGAUAUCUAACUUCAAAUACCGACGUAUAGUCGGACAUGAGGAUCACCCAUGUAGAGAAGGCGGUCUCAGCA |  |  | 16.1 | 26.7
GCGCUUAUACAGAAGGCCAUAUACAUGAGGAUCACCCAUGUUACAUGGUGGAGGAUAUGUUAUUAAGUACAGGUAGAUGAGCGC | 5.98 | 5.38 |  | 
GCGUCAGAAUUAAUUGUGACAGACAGAAGGCAAUAGUAUGUGACAGACAUGAGGAUCACCCAUGUUGAGGAUAUGUAUUGACAC |  |  | 6.6 | 7.36
CGUGCGUAUGUGAGGAUAUGCUGGUCCUUGGAUCGGCAGAAGGCACAUGAGGAUCACCCAUGUGGUGUCGUUCC |  |  | 42.8 | 274
GCGUCAGAAUUAAUUGUGACAGACAGAAGGCAAUAGUUCAUGUCAGACAUGAGGAUCACCCAUGUUGAGGAUAUGUAUUUACUC |  |  | 7.54 | 8.35
AAAGGACGAGGAUAUACAUGAGGAUCACCCAUGUGUAAAACGUAAUAAAAUAACUUAUGUAGAAGGCGUCCAAA |  |  | 30.6 | 216
UAAUUUUGUCAAGGAUAUGUAAUAUAGAUUUGAAAACAUGAGGAUCACCCAUGUAUAUGGUGGGAACAGAAGGUGAAUGGAGAA |  |  | 252 | 242
GCACCAAGAGGAUAUACCGAGGUCAUCUACUUUGCAUAGCGACAUGAGGAUCACCCAUGUAGAAGGUUUGUCGU |  |  | 95.4 | 80.6
GGGCGUAAUACAUGAGGAUCACCCAUGUCAGAAAGGGUAAUCAGAAGGUACUAUUAGAGAAAGAGUAAGGAUAUGAAUACGCCC | 876 | 169 |  | 
GUCGUGUUAGGAUAUGGCAACGGCGGCGAAAGUUGUUGUUGUUAGAAGGAACAUGAGGAUCACCCAUGUAUGAC |  |  | 37.7 | 113
CCAUAUAACUGAGGAUAUGAUCACCACUAACAUUCAGAAGGCAGACAUGAGGAUCACCCAUGUGAUUUCUCAAUAUUAUACAUC |  |  | 572 | 363
AACUAAGUAUUAAUGGUGUCUGACAGAAGGCAAUAGAAUGAGACCGACAUGAGGAUCACCCAUGUUGAGGAUAUGUCUUGCUAC |  |  | 6.44 | 6.73
AAGAAACAUGAGGAUCACCCAUGUCAGGAUAUGCAGGACUGACGAAAGUCAGUCCAAAGCAGAAGGGACUAGAA |  |  | 60.7 | 81.8
CGAGGACAUGAGGAUCACCCAUGUAGCUACAAAACGCAGCGACAGGAUAUCCUCUGGUUCCCAUAGGAGAAGGGUCAAACCUUG | 29.4 | 47.3 |  | 
GCACUGGAUGUAGGAUAUCAGGACGAUAAGUCCUGAGAAGGACAUGAGGAUCACCCAUGUCCUAAAACCAGUGCAUAUAAUAUA |  |  | 14.4 | 16.7

Sequence | apparent Kd [1] [nM] | apparent Kd [2] [nM] | apparent Kd [3] [nM] | apparent Kd [4] [nM]
GCGCUUAUACAGAAGGCCAGUUACAUGAGGAUCACCCAUGUUAGAUUGUGGAGGAUAUGUGUUUUAUUACAGAUAGUUGAGCGC | 13.4 | 6.84 |  | 
CCCGGGUUUGUGAGGAUAUUGGGCCCGAAAGGGCCCGAGAAGGCACAUGAGGAUCACCCAUGUAAGGGCCCGGG |  |  | 25.8 | 26.4
AAAAUAUAAAGAGAGGAUAUCCAAAGAACCACAUGAGGAUCACCCAUGUAAAGAAAGAAUAAGUGGGAGAAGGCUCAAAUAAUAA | 187 | 29.2 |  | 
GCACGUAGACAGAAGGCGACAUGAGGAUCACCCAUGUUGGCUCGGGUAUGACCAAUCCGCAUGAUCGAGGAUAUGUCCGCGGGC |  |  | 265 | 19.2
GCACGGUAAGUGAGGAUAUACCUCUGGAUACAGAGGUAGAAGGCACAUGAGGAUCACCCAUGUCCAAGCCGUGC |  |  | 23.7 | 103
UCAUUAGCGGGCGGAUCGGUUGGACAUGAGGAUCACCCAUGUAGAAGGACCGGUGGAUUCCGGCGGUAGGAUAUACAUUUGGUG |  |  | 12.7 | 19.8
AAAGUGUCAGGAUAUACAUGAGGAUCACCCAUGUAUCUUUUUGAUCGUAGGGUGCACCGUAGAAGGGACACUCC |  |  | 27.4 | 37.1
GUAGUUAGUAGAGGAUAUUAGUAUGUGUAAUAUUGAGAAGGUUACAUGAGGAUCACCCAUGUGAUCAAUCACUGUUAAGGUUGC |  |  | 6.48 | 6.71
ACGUAUCGUGUAGGAUAUGACACAGGAAACUGGUCAGAAGGACAUGAGGAUCACCCAUGUAGAGUAUGUUAGGAUGACGUAUGC |  |  | 43 | 261
AGCGGAUUGUAGAAGGGUGACAUGAGGAUCACCCAUGUUCAAAUGCGAUUUACGGUAAUUGAUCCACAGGAUAUACUGUCCGAG | 942 | 266 |  | 
CUCGGCGAGGGAGGAUAUCCCUAUGAGGCGGUGCAGCUCGGGAACAUGAGGAUCACCCAUGUAGCGGAGAAGGCCCAUACGCCU |  |  | 9.59 | 34.5
UGUGUGUUUGUGAGGAUAUGCGCGCGGAAAUGUGUGUAGAAGGCACAUGAGGAUCACCCAUGUAAGGGCGCGCG |  |  | 596 | 439
AAAUUUAACGAAGGAUAUGCUUACAUGAGGAUCACCCAUGUGUGCCUUGUGAUGCUGAUUAAGUUGCAGAAGGUCGUAUACAUA |  |  | 124 | 414
GCUGUCGCAUGAGGAUAUGGACAGCUUUGCUGUCCAGAAGGCAUGUCGAUAGACAUGAGGAUCACCCAUGUAGUAAAGACAGCA | 588 | 64.6 |  | 
GGAUAACAUGAGGAUCACCCAUGUACAUGGGUACAAGGAUAUGUAAAAUAAAACAAACAAACAGAAGGUGUAAAAA | 708 | 1450 |  | 
GAUCAACAUGAGGAUCACCCAUGUGAGGAUAUGAUACUAUGUACUUCGGUACAUAGUAUCAGAAGGCAUGUAAA |  |  | 50.1 | 42.5
GCUACUUAUUUUAAUUAUGAUUUACUAGAAGGUAGAUACAUGAGGAUCACCCAUGUUUAGAGUUCUAAGGAUAUAGUUUUUAGC | 8.25 | 7.24 |  | 
CCAUGCAUAGCGAUAUGAUCGAGAGAUCAUGUCGCUAAAUUUAGAAGGACAUGAGGAUCACCCAUGUAGGAUAUGGGAGCAUGC | 58.4 | 17.8 |  | 
UUUAUGUCAGGAUAUGAGUAGUAGAACAAUAGUACUACUACUCAGAAGGGACAUGAGGAUCACCCAUGUUUCUC |  |  | 23.4 | 143
GGAGUACAUGAGGAUCACCCAUGUUGGAACAAAGUAGGAUAUGUACAAUAUUAAAUAAAAACAGAAGGACUAAGAA | 47.4 | 30.8 |  | 
CAAUGCCUGUCGAUGCUCGACAUGAGGAUCACCCAUGUAUAGCAGGAUAUGCAGAACUGACUCGUGCAGAAGGGCUAUACCUAA |  |  | 25.8 | 61.1
AGGAGAAAUGUAGGAUAUGGGUAUAUAUAUGGGCAAAGCGCAUAUAUAUACCCAGAAGGACAUGAGGAUCACCCAUGUUUCCCU |  |  | 12.5 | 12.9
AAUAAACUCACAGGAUAUAGCAUAGGUCGCGUGAACUUACAGGCGACGAUGCUAGAAGGGUGACCACAUGAGGAUCACCCAUGU | 892 | 172 |  | 
CUGUUAUAGGUCCAGAAUUACAACAUGAGGAUCACCCAUGUGCAGGAUAUCGGGUUGAUAGGCGACGAGAAGGGCAUAGUCACG |  |  | 76.5 | 79.2
UUUAUUUUGCAAGGAUAUGUUUAAUUUUAGUUUCCUUACACAUGAGGAUCACCCAUGUUAUACUUACAGAAGGUGCAUAAUUUU |  |  | 173 | 94.6
UCCGCAAGUGAAGGAUAUACGGCUGAAGAGCCAGUAGAAGGUCACAUGAGGAUCACCCAUGUCUACCGCUACGAGAUAUUACAA |  |  | 19.1 | 59.5
UGACCCUGGAAGAGUGUUUAGACAUGAGGAUCACCCAUGUCUGAGGAUAUGCGGCAUCAAUAACAGCAGAAGGCAGACUUGGGU |  |  | 239 | 32.7
